Screens deposited in PubChem by several laboratories.
RanGTP-Imp inh: inhibitors of RanGTP-importin-beta interaction, primary screen, biochemical, FRET, CFP-Ran, YFP-importin-beta, homogeneous. hit rate 1.1% among 300,000. cell-free CFP-Ran/YFP-importin-beta FRET ratio. Ran GTPase (GTP-bound) - importin-beta complex. inhibition, % (no concentration beside the values);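 active = more than half of the replicate wells show a fall in the fluorescence ratio signal beyond about 16%, limit read from the data, passing the limit was not always enough; inconclusive = exactly half of the replicate wells pass the set limit; inactive = fewer than half of replicates pass the limit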
EBV gp42 inh: Epstein-Barr virus gp42 inhibitors, primary screen, biochemical, uHTS, fluorescence polarization; inhibition, % (tested at 21.74 µM); hit rate 0.42% among 220,000; Glycoprotein 42 (Epstein-Barr virus (strain AG876)), Q1HVG2; Fluorescence polarization binding assay, mP read-out; AID 1085, 2008
MEX-5 binding: MEX-5 zinc finger RNA-binding disruptors – biochemical, C. elegans, fluorescence polarization, MLPCN library, primary screen | Zinc finger protein mex-5 (Caenorhabditis elegans), Q9XUB2 | MEX-5/FITC-TCR2 RNA binding; hits give low values | activity score (negative = inhibition of binding), % at 10 µM | hit rate 0.38% among 300,000;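 active = inhibition past about -25% in most replicates, and total fluorescence under double the plate's negative control median, limit read from the data; inconclusive = replicates evenly split on the limit, or fluorescence at least double controls; inactive = too little inhibition in most replicates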
Runt-CBFb FRET: inhibitors of RUNX1 Runt–CBFb binding, primary screen, biochemical, FRET, Cerulean-Runt, Venus-CBFb, uHTS; hit rate 0.46% among 220,000; inhibition, % at 20 µM; Cerulean-Runt/Venus-CBFb FRET ratio 530/480, 1 h; AID 1496, 2009;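 active = inhibition over about 50% at 20 µM in the single-dose screen, limit read from the data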
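test system = Cerulean-Runt domain fusion protein, energy donor | probe or stimulus = Venus-CBFb binding partner, 100 nM | incubation = two 1 h room-temperature incubations shielded from light | detection = fluorescence energy transfer, 422 nm excitation, 530/480 nm emission | measure = loss of energy transfer signal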
PKD1 inh: inhibitors of human PKD1 kinase, biochemical, fluorescence polarization; PKD1 kinase fluorescence polarization assay; inhibition, % (test concentration not listed); hit rate 0.056% among 200,000
Target sequence (Q15139 whole entry, looked up): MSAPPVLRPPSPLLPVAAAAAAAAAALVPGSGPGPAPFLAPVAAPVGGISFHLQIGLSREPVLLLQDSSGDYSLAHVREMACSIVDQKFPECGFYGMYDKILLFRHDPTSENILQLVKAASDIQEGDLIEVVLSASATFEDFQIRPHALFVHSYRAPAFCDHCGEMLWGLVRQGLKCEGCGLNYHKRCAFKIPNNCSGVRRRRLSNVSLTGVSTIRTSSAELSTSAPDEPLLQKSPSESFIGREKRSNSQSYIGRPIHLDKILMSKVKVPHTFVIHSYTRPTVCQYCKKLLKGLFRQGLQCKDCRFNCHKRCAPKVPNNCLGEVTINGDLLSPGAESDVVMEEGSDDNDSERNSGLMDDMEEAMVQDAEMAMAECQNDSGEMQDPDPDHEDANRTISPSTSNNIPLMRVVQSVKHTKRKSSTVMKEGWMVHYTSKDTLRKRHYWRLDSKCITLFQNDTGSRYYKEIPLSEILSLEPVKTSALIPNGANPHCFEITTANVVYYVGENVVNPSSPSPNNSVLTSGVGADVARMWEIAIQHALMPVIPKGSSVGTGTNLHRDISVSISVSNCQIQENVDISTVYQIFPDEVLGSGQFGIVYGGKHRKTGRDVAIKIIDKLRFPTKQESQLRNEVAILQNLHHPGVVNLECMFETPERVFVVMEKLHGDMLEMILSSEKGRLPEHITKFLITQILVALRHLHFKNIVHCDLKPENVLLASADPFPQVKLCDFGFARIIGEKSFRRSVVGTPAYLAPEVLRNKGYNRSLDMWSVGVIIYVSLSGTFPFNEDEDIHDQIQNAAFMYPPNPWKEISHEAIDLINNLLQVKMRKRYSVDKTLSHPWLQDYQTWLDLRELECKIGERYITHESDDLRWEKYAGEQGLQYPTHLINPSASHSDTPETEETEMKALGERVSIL
Runt-SMMHC FRET: inhibitors of RUNX1 Runt–CBFb-SMMHC binding, primary screen, biochemical, FRET, Cerulean-Runt, Venus-CBFb-SMMHC, uHTS; Runt-related transcription factor 1 (Homo sapiens) + Core-binding factor subunit beta …; Cerulean-Runt/Venus-CBFb-SMMHC FRET ratio 530/480, 1 h; inhibition, % at 20 µM; hit rate 0.74% among 220,000; AID 1434, 2008;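 active = mean inhibition across duplicate retests at 20 µM reaching about 50%, limit read from the data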;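 note: inhibitors lower the FRET ratio by blocking Runt binding to CBFb-SMMHC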
Of the large screens only hits and unclear results are named; the others gave an inactive call. Rows were chosen to be rich in hits. Some 2% of all compounds tested hit in one or more screens of this group. Cut-off read from the data, not from the text of the source, unless noted: active = inhibition above about 50%; inactive = the rest.

O=C(Cc1ccsc1)N1CCc2c([nH]c3ccccc23)C1c1ccccn1 (stereo not drawn)	RanGTP-Imp inh 29
CCOc1ccc(S(=O)(=O)N(CC(=O)N2CCC(C(N)=O)CC2)c2ccc(F)cc2)cc1	RanGTP-Imp inh 27 (no result: EBV gp42 inh, Runt-CBFb FRET, PKD1 inh, Runt-SMMHC FRET)
O=C(NNC(=O)c1ccccc1O)c1ccc(S(=O)(=O)Nc2ccccc2F)cc1	MEX-5 binding -26 (no result: EBV gp42 inh, Runt-CBFb FRET, PKD1 inh, Runt-SMMHC FRET)
O=Cc1cn(-c2ccccc2)nc1-c1cc2cc(O)ccc2oc1=O	RanGTP-Imp inh 39.8, Runt-CBFb FRET 93.7, Runt-SMMHC FRET 57.2
CC(=O)c1ccc(/C=C/c2nc3ccccc3n2C)o1	Runt-SMMHC FRET 81.0 (no result: PKD1 inh)
CSc1nc(SCC(=O)O)c2sc3nc(-c4ccccc4)c4c(c3c2n1)CCC4	EBV gp42 inh 53.2 (no result: PKD1 inh)
CC(C)(C)OC(=O)n1cc(/C=N/NC(=O)c2ccco2)c2ccccc21	none (no result: EBV gp42 inh, Runt-CBFb FRET, PKD1 inh, Runt-SMMHC FRET)
CCOc1cc2c(cc1/C=C(/C#N)c1ccc(C(=O)O)cc1)OCO2	MEX-5 binding -32
Cc1cc(/C=C(/C#N)c2nc3ccccc3[nH]2)c(C)n1-c1cccc([N+](=O)[O-])c1	none
CCC(C)(C)n1nnnc1C(c1ccc2ncccc2c1)N1CCN(c2nc3ccccc3s2)CC1 (stereo not drawn)	none
Cc1ccc(CNC(=O)C2CCN(S(=O)(=O)c3ccc(Br)s3)CC2)cc1	none (no result: EBV gp42 inh, Runt-CBFb FRET, PKD1 inh, Runt-SMMHC FRET)
CCOc1ccc(NC(=O)CNC(=O)c2ccc([N+](=O)[O-])cc2)cc1	none
Cc1ccc(S(=O)(=O)c2cc3c(=O)n4cccc(C)c4nc3n(Cc3ccco3)c2=N)cc1C	Runt-SMMHC FRET 65 (no result: RanGTP-Imp inh, EBV gp42 inh, MEX-5 binding, PKD1 inh)
CCc1c(C)c2cc(Cl)c(O)c(CN(C)C)c2oc1=O	RanGTP-Imp inh 39, Runt-CBFb FRET 92, Runt-SMMHC FRET 92
COc1ccc(S(=O)(=O)NCCCn2ccnc2)cc1Cl	none (no result: EBV gp42 inh, Runt-CBFb FRET, PKD1 inh, Runt-SMMHC FRET)
CCCCC(=O)Nc1nn(CCC)c2nc3ccccc3cc12	RanGTP-Imp inh 63
COCCCNC(=O)c1cc2c(=O)n3cc(C)ccc3nc2nc1NCC1CCCO1 (stereo not drawn)	RanGTP-Imp inh 172.9, Runt-SMMHC FRET 59.6
Cc1sc2ncn(CC(=O)NCCCC(=O)N3CCN(c4ccccc4)CC3)c(=O)c2c1C	Runt-CBFb FRET 55
CCn1nc(NC(C)=O)c2cc3ccc(C)cc3nc21	none (no result: EBV gp42 inh, Runt-CBFb FRET, PKD1 inh, Runt-SMMHC FRET)
Cc1nn(C)c(C)c1NC(=O)c1ccccc1NC(=O)Nc1ccccc1	none (no result: PKD1 inh)
Cn1c(=O)[nH]c(=O)c2c1nc(NC1CCCCC1)n2CCO	none (no result: PKD1 inh)
COC(=O)c1cccc2c1-c1ccccc1/C2=N\NC(N)=O	none (no result: EBV gp42 inh, Runt-CBFb FRET, PKD1 inh, Runt-SMMHC FRET)
O=C(NN=C1CCCC1)c1sc2ccccc2c1Cl	none
CC(Sc1nnc2ccccn12)C(=O)NCc1ccc2c(c1)OCO2 (stereo not drawn)	none
CN(C)c1ccc(C(C(=O)NCc2ccccc2)N(Cc2ccco2)C(=O)c2snc(C(N)=O)c2N)cc1 (stereo not drawn)	none (no result: EBV gp42 inh, Runt-CBFb FRET, PKD1 inh, Runt-SMMHC FRET)
CN(C)c1ccc(/C=C(/NC(=O)c2ccccc2)C(=O)NCCCn2ccnc2)cc1	none (no result: EBV gp42 inh, Runt-CBFb FRET, PKD1 inh, Runt-SMMHC FRET)
Cc1ccc2nc3nc(NCC4CCCO4)c(C(=O)NC4CCCCC4)cc3c(=O)n2c1 (stereo not drawn)	RanGTP-Imp inh 177.1 (no result: Runt-CBFb FRET, Runt-SMMHC FRET)
Cc1cc(/C=C(\C#N)c2nc3ccccc3[nH]2)c(C)n1C	EBV gp42 inh 105, MEX-5 binding -28
O=S(=O)(O)c1cccc2c(N=Nc3ccc(O)c4ncccc34)cccc12	RanGTP-Imp inh 16, MEX-5 binding -92 (no result: EBV gp42 inh, Runt-CBFb FRET, PKD1 inh, Runt-SMMHC FRET)
CCCCn1nc(NC(=O)COC)c2cc3cc(OC)ccc3nc21	RanGTP-Imp inh 99 (no result: EBV gp42 inh, Runt-CBFb FRET, PKD1 inh, Runt-SMMHC FRET)
COc1cnc(-c2ccccn2)nc1Sc1ccc(F)cc1	none
Cc1ccc2nc3nc(NCC4CCCO4)c(C(=O)NC4CCCC4)cc3c(=O)n2c1 (stereo not drawn)	RanGTP-Imp inh 180.6, Runt-SMMHC FRET 63.2
